Data as given in ChEMBL document CHEMBL4706526, “The HIV-1 maturation inhibitor, EP39, interferes with the dynamic helix-coil equilibrium of the CA-SP1 junction of Gag” (Eur J Med Chem, 2020).
Calls of active or inactive are those of the source. The calls are words filed in the database; no cut-off is given here.

Experiments:
[1] = Binding affinity to HIV-1NL4-3 15N-labeled C-terminal domain CA-SP1-NC at M235 residue cleavage site of Gag-Pol protein harboring W184A/M185A mutant expressed in Escherichia coli by 1H-15N SOFAST-HMQC spectroscopic analysis; design: species or system Human immunodeficiency virus 1
Outline: (§1)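 300 μM 15N-labelled CA-CTD(W184A/M185A)-SP1-NC in acetate buffer (25 mM Na acetate pH 6.5, 25 mM NaCl, 0.1 mM ZnCl2, 0.1 mM 2-mercaptoethanol, 10% D2O), 303 K, 600 MHz with cryoprobe. Ligand added from ~60 mM DMSO-d6 stock; reference 1H-15N SOFAST-HMQC recorded first. Per-residue Kd from non-linear fit of chemical shift perturbation vs ligand concentration, one-site model plus linear non-specific term.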

[2] = Binding affinity to HIV-1NL4-3 15N-labeled C-terminal domain CA-SP1-NC at T257 residue cleavage site of Gag-Pol protein harboring W184A/M185A mutant expressed in Escherichia coli by 1H-15N SOFAST-HMQC spectroscopic analysis; design: species or system Human immunodeficiency virus 1; outline: as §1
[3] = tested on: Human immunodeficiency virus 1; test: Binding affinity to HIV-1NL4-3 15N-labeled C-terminal domain CA-SP1-NC cleavage site of Gag-Pol protein harboring W184A/M185A mutant expressed in Escherichia coli assessed as change in resonances at CA 220/225 to 229 and Nc 248 to 253/ 256 residues by 1H-15N SOFAST-HMQC spectroscopic analysis
Outline: (§2)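 1H-15N SOFAST-HMQC of 300 μM 15N-labelled CA-CTD(W184A/M185A)-SP1-NC, without and with ligand. Buffer: 25 mM Na acetate pH 6.5, 25 mM NaCl, 0.1 mM ZnCl2, 0.1 mM 2-mercaptoethanol, 10% D2O. Recorded at 303 K, 600 MHz, cryoprobe. Ligand from ~60 mM DMSO-d6 stock. Control sample held protein plus the same DMSO-d6 amount.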

[4] = Binding affinity to HIV-1NL4-3 15N-labeled C-terminal domain CA-SP1-NC at L231 residue cleavage site of Gag-Pol protein harboring W184A/M185A mutant expressed in Escherichia coli by 1H-15N SOFAST-HMQC spectroscopic analysis; design: species or system Human immunodeficiency virus 1; outline: as §1
[5] = tested on: Human immunodeficiency virus 1; test: Binding affinity to HIV-1NL4-3 15N-labeled C-terminal domain CA-SP1-NC cleavage site of Gag-Pol protein harboring W184A/M185A mutant expressed in Escherichia coli assessed as change in chemical shift perturbation at CA 218 to NC 257 residues by 1H-15N SOFAST-HMQC spectroscopic analysis; outline: as §2
[6] = Binding affinity to HIV-1NL4-3 15N-labeled C-terminal domain CA-SP1-NC at E233 residue cleavage site of Gag-Pol protein harboring W184A/M185A mutant expressed in Escherichia coli by 1H-15N SOFAST-HMQC spectroscopic analysis; design: species or system Human immunodeficiency virus 1; outline: as §1
[7] = Binding affinity to HIV-1NL4-3 15N-labeled C-terminal domain CA-SP1-NC at V238 residue cleavage site of Gag-Pol protein harboring W184A/M185A mutant expressed in Escherichia coli by 1H-15N SOFAST-HMQC spectroscopic analysis; design: species or system Human immunodeficiency virus 1; outline: as §1
[8] = Binding affinity to HIV-1NL4-3 15N-labeled C-terminal domain CA-SP1-NC at Q237 residue cleavage site of Gag-Pol protein harboring W184A/M185A mutant expressed in Escherichia coli by 1H-15N SOFAST-HMQC spectroscopic analysis; design: species or system Human immunodeficiency virus 1; outline: as §1
[9] = tested on: Human immunodeficiency virus 1; test: Binding affinity to HIV-1NL4-3 15N-labeled C-terminal domain CA-SP1-NC cleavage site of Gag-Pol protein harboring W184A/M185A mutant expressed in Escherichia coli assessed as formation of QVT motif at SP1 232 to 239 residues by NMR analysis
[10] = Binding affinity to HIV-1NL4-3 15N-labeled C-terminal domain CA-SP1-NC at V221 residue cleavage site of Gag-Pol protein harboring W184A/M185A mutant expressed in Escherichia coli by 1H-15N SOFAST-HMQC spectroscopic analysis; design: species or system Human immunodeficiency virus 1; outline: as §1
[11] = Binding affinity to HIV-1NL4-3 15N-labeled C-terminal domain CA-SP1-NC at S236 residue cleavage site of Gag-Pol protein harboring W184A/M185A mutant expressed in Escherichia coli by 1H-15N SOFAST-HMQC spectroscopic analysis; design: species or system Human immunodeficiency virus 1; outline: as §1
[12] = tested on: Human immunodeficiency virus 1; test: Binding affinity to HIV-1NL4-3 15N-labeled C-terminal domain CA-SP1-NC cleavage site of Gag-Pol protein harboring W184A/M185A mutant expressed in Escherichia coli assessed as HetNOE value at SP1 T239 residues by NMR analysis (reference value: -0.324No_unit)
[13] = tested on: Human immunodeficiency virus 1; test: Binding affinity to HIV-1NL4-3 15N-labeled C-terminal domain CA-SP1-NC cleavage site of Gag-Pol protein harboring W184A/M185A mutant expressed in Escherichia coli assessed as change in peak intensity at CA 218 to NC 257 residues by 1H-15N SOFAST-HMQC spectroscopic analysis; outline: as §2
[14] = Binding affinity to HIV-1NL4-3 15N-labeled C-terminal domain CA-SP1-NC at A232 residue cleavage site of Gag-Pol protein harboring W184A/M185A mutant expressed in Escherichia coli by 1H-15N SOFAST-HMQC spectroscopic analysis; design: species or system Human immunodeficiency virus 1; outline: as §1
[15] = Binding affinity to HIV-1NL4-3 15N-labeled C-terminal domain CA-SP1-NC at T239 residue cleavage site of Gag-Pol protein harboring W184A/M185A mutant expressed in Escherichia coli by 1H-15N SOFAST-HMQC spectroscopic analysis; design: species or system Human immunodeficiency virus 1; outline: as §1
[16] = tested on: Human immunodeficiency virus 1; test: Binding affinity to HIV-1NL4-3 15N-labeled C-terminal domain CA-SP1-NC cleavage site of Gag-Pol protein harboring W184A/M185A mutant expressed in Escherichia coli assessed as change in peak intensity at CA 225 to 229/NC 248 to 251 residues by NMR analysis

C=C(C)[C@@H]1CC[C@]2(C(=O)NCCN)CC[C@]3(C)[C@@H](CC[C@@H]4[C@@]5(C)CC[C@H](OC(=O)CC(C)(C)C(=O)O)C(C)(C)[C@@H]5CC[C@]43C)[C@@H]12
Kd [1]: 235 µM
Kd [2]: 308 µM
Activity [3]: Active
Kd [4]: 678 µM
Activity [5]: Active
Kd [6]: 237 µM
Kd [7]: 204 µM
Kd [8]: 154 µM
Activity [9]: Active
Kd [10]: 670 µM
Kd [11]: 180 µM
Activity [12]: -0.164
Activity [13]: Active
Kd [14]: 692 µM
Kd [15]: 52.5 µM
Activity [16]: Active
